Experimental data pooled from the literature.
Each line is one published result; the experiments were not run side by side.
Target: Protein-tyrosine kinase 6 (PTK6, Homo sapiens, UniProt Q13882)

effect on | technique | concentration | remaining binding | Compound
cell-free assay | competition with immobilised ligand | 0.1 µM | 98% | CCOC(=O)c1cc2cc(-c3cc(C(=O)NCc4ccc(C(=O)O)cc4)nn3C)ccc2[nH]1
binding | – | 1 µM | 83% | c1cnn2ncc(-c3ccnc(N4CCC45COC5)n3)c2c1
cell-free assay | competition with immobilised ligand | 1 µM | 100% | COc1cc(-c2cn(C3CCc4ccccc4N(CC(F)(F)F)C3=O)nn2)ccc1-n1ccc(C)n1 (stereo not drawn)
binding | competition with immobilised ligand | 0.1 µM | 62% | C[C@@H](c1ccc(-n2cnc3c(N)ncnc32)cc1)N1CCc2nn(C)c(Cc3ccccc3)c2C1=O
cell-free assay | competition with immobilised ligand | 0.1 µM | 96% | Nc1c(C(=O)NCc2ccc(C(=O)NCCCC3CCCCC3)cc2)cnn1-c1ccccc1
binding | competition with immobilised ligand | 1 µM | 100% | O=C(NCC1CCOCC1)c1n[nH]cc1NC(=O)c1c(F)cccc1F
binding | – | 1 µM | 100% | C[C@@H]1CCN(c2nccc(-c3cnn4ncccc34)n2)C1
binding | competition with immobilised ligand | 1 µM | 79% | O=C(c1ccc(Nc2ncc(Cl)c(-c3ccc(Cl)s3)n2)cc1)N1CCC(N2CCCC2)CC1
binding | competition with immobilised ligand | 1 µM | 100% | C=CC(=O)N1CCC(C(=O)NCC(=O)N2CCN(c3nc(-c4cnc(N)nc4C(F)F)nc(N4CCOCC4)n3)CC2)CC1
cell-free assay | competition with immobilised ligand | 1 µM | 86% | CN(C)c1ncnc(-c2ccc3nc(Nc4cc(CN5CCN(C(=O)CC(F)(F)F)CC5)ccn4)[nH]c3c2)c1Cl
binding | – | 1 µM | 99% | CN(C)c1ncc(F)c(-c2cnn3ncccc23)n1
cell-free assay | competition with immobilised ligand | 5 µM | 86% | FC(F)(F)Oc1cccc(-c2cnc3ccc(-c4ccncc4)nn23)c1
binding | competition with immobilised ligand | 1 µM | 65% | O=C(c1ccc(Nc2nccc(-c3cc4ccccc4s3)n2)cc1)N1CCC(N2CCCC2)CC1
binding | – | 1 µM | 100% | N[C@@H]1CCN(c2nccc(-c3cnn4ncccc34)n2)C1
binding | competition with immobilised ligand | 1 µM | 97% | Nc1ncc2c(n1)-c1c([nH]c3ccc(C#CC4CC4)cc13)CCCC2
binding | – | 1 µM | 92% | CN(C)c1nccc(-c2cnc3ncccn23)n1
binding | competition with immobilised ligand | 1 µM | 100% | COc1cnc(Nc2cccc(S(N)(=O)=O)c2)nc1N1CCN(c2ccccc2)C(=O)C1
cell-free assay | competition with immobilised ligand | 1 µM | 100% | COc1cc(-c2cn(C3CCc4c(F)cccc4N(CC(F)(F)F)C3=O)nn2)ccc1-n1cnc(C)c1 (stereo not drawn)
binding | – | 1 µM | 89% | F[C@@H]1CCN(c2nccc(-c3cnn4ncccc34)n2)C1
cell-free assay | competition with immobilised ligand | 1 µM | 83% | C[C@H](c1ccc(F)cc1)N(Cc1cccc(C(=O)O)c1)C(=O)c1cnc2ccccc2c1
binding | competition with immobilised ligand | 1 µM | 79% | O=C(NCCCN1CCOCC1)c1ccc(Nc2nccc(-c3cc4ccccc4s3)n2)cc1
